Test results from article PMC8418994 (Structure (London, England : 1993), 2021).

Experiments:
[Y473E]-PPARγ LBD [1] = TR-FRET coregulator interaction assay; format: biochemical, human
[Y473E]-PPARγ LBD [2] = Isothermal titration calorimetry; format: binding, human; conditions: ITC at 25°C; Figure S7; in words
In short: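 Human PPARγ LBD Y473E mutant (residues 203–477), expressed His-tagged in E. coli BL21(DE3), purified by Ni-NTA and gel filtration. Protein at 30 μM in the cell; test compound at 300 μM in the syringe. Both in 20 mM potassium phosphate pH 7.4, 50 mM KCl, 5 mM TCEP, 0.5 mM EDTA, 0.17% DMSO. A 0.4 μL pre-injection, then nineteen 2 μL injections at 25°C, stirring 1200 rpm.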

PPARγ LBD = target: T1, PPARγ LBD (Homo sapiens, UniProt P37231); test: TR-FRET fluorescent tracer ligand displacement assay; format: binding
T1 sequence (P37231 203-477 isoform P37231-2): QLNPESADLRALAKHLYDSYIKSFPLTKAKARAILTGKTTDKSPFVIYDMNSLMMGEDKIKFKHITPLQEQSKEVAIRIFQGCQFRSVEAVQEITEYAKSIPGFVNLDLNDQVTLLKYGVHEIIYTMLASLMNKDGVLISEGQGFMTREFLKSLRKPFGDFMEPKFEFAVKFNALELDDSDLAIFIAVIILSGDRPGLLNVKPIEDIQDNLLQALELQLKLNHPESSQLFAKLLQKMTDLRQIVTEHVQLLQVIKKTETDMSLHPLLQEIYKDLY

SMILES | concentration-dependent effect on interaction of the TRAP220/MED1 coactivator peptide ([Y473E]-PPARγ LBD [1]) | binding affinity to [Y473E]-PPARγ LBD ([Y473E]-PPARγ LBD [2]) | Ki (PPARγ LBD) [nM]
CN(CCOc1ccc(C[C@H](Nc2ccccc2C(=O)c2ccccc2)C(=O)O)cc1)c1ccccn1 [GW1929] | essentially no concentration-dependent effect | reasonably high affinity | 
Cc1oc(-c2ccccc2)nc1CCC(=O)c1ccc(CC2SC(=O)NC2=O)cc1 (stereo not drawn) [darglitazone] |  |  | ≤ 1
